Legend:
Canis familiaris = species: Canis familiaris; assay: Relative rate of hydrolysis in dog whole liver homogenates; assay type: ADME, Canis lupus familiaris
Method in brief: (§1)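 Whole liver homogenate, equivalent to 21 mg fresh liver, in 40 mM potassium phosphate pH 7.4 with 0.4 mM substrate, final volume 1.0 mL. Incubated 10 min at 37 °C, then quenched with acetonitrile-methanol (9:1). Amine product measured in the supernatant by HPLC. Unincubated and no-substrate controls run in parallel. Rate expressed as nmol formed/10 min per 21 mg liver.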

[1] = Relative rate of hydrolysis in squirrel monkey whole liver homogenates; assay type: ADME, tissue-based; settings: saimiri, tissue homogenate; method in brief: as §1
Cavia porcellus = species: Cavia porcellus; assay: Relative rate of hydrolysis in guinea pig whole liver homogenates; assay type: ADME; method in brief: as §1
[2] = tested on: Platelet-activating factor receptor (Canis familiaris); assay: Percent inhibition of binding of platelet activating factor (PAF) to dog platelets using [3H]PAF as radioligand at a concentration of 1 uM; settings: Canis lupus familiaris

Row | Relative rate (Canis familiaris) | Relative rate [1] | Relative rate (Cavia porcellus) | inhibition [2] | Structure (SMILES)
1 |  |  |  | 19% | CC(C)c1ccc2nc3ccc(C(=O)NCCCCCCCc4cccnc4)cn3c(=O)c2c1
2 |  |  |  | 9% | CC(C)c1ccc2nc3ccc(C(=O)NCCCCCc4cccnc4)cn3c(=O)c2c1
3 |  |  | 1 |  | CC(C)c1ccc2nc3ccc(C(=O)NCCCCc4cccnc4)cn3c(=O)c2c1
4 |  |  |  | 7% | CC(C)c1ccc2nc3ccc(S(=O)(=O)NCCCCc4cccnc4)cn3c(=O)c2c1
5 | 1.9 | 0.26 | 0.5 |  | CC(C)c1ccc2nc3ccc(C(=O)N[C@@H](C)CCCc4cccnc4)cn3c(=O)c2c1
6 |  |  |  | 0% | Cc1cc2nc3ccc(C(=O)NCCCCc4ccc[n+](C)c4)cn3c(=O)c2cc1C
7 |  |  |  | 15% | CC(C)c1ccc2nc3ccc(CNCCCCc4cccnc4)cn3c(=O)c2c1

Continued, compound first:

Row | Structure (SMILES) | Relative rate (Canis familiaris) | Relative rate [1] | Relative rate (Cavia porcellus) | inhibition [2]
8 | CC(C)c1ccc2nc3ccc(C(=O)N[C@H](C)CCCc4cccnc4)cn3c(=O)c2c1 | < 0.01 | < 0.01 | 0.063 | 
9 | Cc1cc2nc3ccc(C(=O)NCCCCc4cnc[n+](C)c4)cn3c(=O)c2cc1C |  |  |  | 0%
10 | Cc1cc2nc3ccc(C(=O)NCCCCc4ccccc4)cn3c(=O)c2cc1C |  |  |  | 4%
11 | CC(CCCc1cccnc1)NC(=O)c1ccc2nc3ccc(C(C)C)cc3c(=O)n2c1 (racemic) | 1.9 | 0.49 | 0.35 | 
12 | CC(C)c1ccc2nc3ccc(C(=O)NC(C)(C)CCCc4cccnc4)cn3c(=O)c2c1 |  |  | < 0.01 | 
13 | CC(C)c1ccc2nc3ccc(C(=O)NCCCc4cccnc4)cn3c(=O)c2c1 |  |  |  | 5%
14 | CC(C)c1ccc2nc3ccc(CCCCCCc4cccnc4)cn3c(=O)c2c1 |  |  |  | 15%
